Assay outcomes deposited in PubChem by several laboratories.
CCR6 antag: CCR6 (human) receptor antagonism | hit rate 0.49% among 340,000 | CHO-K1 CCR6 PathHunter beta-arrestin, luminescence, CCL20-stimulated | inhibition, % at 20 µM | P51684;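 active = compounds whose inhibition of the agonist-driven luminescence signal at 20 µM reaches about 50%, limit read from the data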;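 also: cells stimulated with CCL20 at 14 nM final; plate controls were DMSO with CCL20 for no effect and DMSO without agonist for full effect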
PfGluPho inh: PfG6PD (Plasmodium falciparum) enzyme inhibition | hit rate 0.78% among 350,000 | AID 504690 | PfGluPho enzyme, NADPH resazurin-diaphorase fluorescence | inhibition, % at 20 µM;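 active = inhibition reaching at least a set limit at 20 µM in the primary screen, cut at about 59% in these data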;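 also: 0% = DMSO wells with substrate and 100% = DMSO wells lacking glucose-6-phosphate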
APJ antag: antagonists of human APJ apelin receptor. P35414. CHO-K1 APJ beta-arrestin complementation, luminescence. inhibition, % at 20 µM. hit rate 0.32% among 330,000. AID 2521;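 active = inhibition above about 40% at 20 µM, limit read from the data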;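 also: cells challenged with 10 nM apelin-13 agonist together with compound; plate controls were apelin-13 plus DMSO wells for no effect and DMSO wells lacking apelin-13 for full effect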
Target sequence (P35414 whole entry, looked up): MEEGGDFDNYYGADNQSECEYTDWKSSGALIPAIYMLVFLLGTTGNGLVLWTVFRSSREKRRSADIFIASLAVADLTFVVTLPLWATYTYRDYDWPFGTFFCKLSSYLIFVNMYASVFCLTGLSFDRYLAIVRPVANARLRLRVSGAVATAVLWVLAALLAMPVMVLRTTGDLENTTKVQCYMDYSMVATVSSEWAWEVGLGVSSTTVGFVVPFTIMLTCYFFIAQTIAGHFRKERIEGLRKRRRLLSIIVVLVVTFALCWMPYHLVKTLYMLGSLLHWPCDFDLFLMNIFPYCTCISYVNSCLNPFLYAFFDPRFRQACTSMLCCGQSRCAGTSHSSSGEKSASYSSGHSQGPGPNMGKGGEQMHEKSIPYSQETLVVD
B2AR ag: human beta-2 adrenergic receptor agonism by FAP; Am2.2-beta2AR cells, FAP receptor internalization, flow cytometry; response, % (test concentration not listed); P07550; hit rate 0.43% among 340,000;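 active = response above a set limit, near 3 SD of response in nonfluorescent compounds, cut at about 42% in these data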
CXCR6 block: inhibitors of human CXCR6 receptor. CHO-K1 PathHunter CXCR6 beta-arrestin, luminescence. O00574. hit rate 0.36% among 360,000. inhibition, % at 20 µM; in the data active = inhibition above about 34%, passing the limit was not always enough;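 also: antagonist mode with CXCL16 agonist at 10 nM final; 0% = 10 nM CXCL16 with DMSO and 100% = unstimulated wells without agonist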
APJ ag: APJ receptor agonism; CHO-K1 APJ PathHunter beta-arrestin, luminescence; 0% DMSO wells, 100% apelin; activation, % at 20 µM; hit rate 0.11% among 330,000; P35414; AID 2520;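 active = activation more than six SD over the plate average, tested at 20 µM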;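 also: 0% = DMSO alone and 100% = apelin-13 at 10 nM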
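Assay system: CHO-K1 cells stably expressing ProLink-tagged human APJ and arrestin–beta-gal acceptor. Compound dosing: 20 µM single point, 1% DMSO. Times: 16-18 h seeding, 90 min dark compound exposure, 60 min detection. Detection: beta-gal luminescence. Evaluation: APJ–arrestin association signal. Controls: negative DMSO alone, positive Apelin-13 at 10 nM.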
The depositor's hits bear a star; ! = not confirmed by another sample. A selection: hits, their analogues and other compounds. The true share with any hit is near 1.7%.

Results for CC1(C(=O)NS(=O)(=O)C2CC2)CCN(C(=O)c2ccccc2C(F)(F)F)C1 (stereo unspecified) ?
CXCR6 block: -3

Results for O=C(CCC(=O)N1CCOc2ccc(Cl)cc21)NCc1ccccc1 ?
CCR6 antag: 15; PfGluPho inh: -1; APJ antag: 8; B2AR ag: 10; CXCR6 block: -6; APJ ag: -2

Results for CCN(CC)c1ccc(/C=C2/C(=O)c3ccc(C(=O)O)cc3C2=O)cc1 ?
CCR6 antag: 77*; PfGluPho inh: -9; B2AR ag: -68; CXCR6 block: 56*

What do the screens show for `CCOC(=O)CN(C(=O)COC(=O)C1(c2ccccc2)CC1)c1ccc(F)cc1`?
CCR6 antag: 15; PfGluPho inh: 3; APJ antag: 0; B2AR ag: -1; CXCR6 block: 4; APJ ag: 3

Results for Nc1c(O)ccc2c1C(=O)c1ccccc1C2=O ?
CCR6 antag: 50*; PfGluPho inh: -1

What do the screens show for `O=C(Nc1ccc(Nc2ccccc2)cc1)c1cc([N+](=O)[O-])ccc1Cl`?
CCR6 antag: -2; PfGluPho inh: 20; APJ antag: -16; B2AR ag: 10; CXCR6 block: -60; APJ ag: 11

How did O=C(Oc1ccc2ccccc2c1Br)N1CCCCCC1 do in these assays?
CCR6 antag: 1; PfGluPho inh: -17; APJ antag: 11; B2AR ag: 62*; CXCR6 block: -7; APJ ag: -1

How did CCCCOc1ccc(Br)cc1/C(C)=N/NC1=NCCN1 do in these assays?
CCR6 antag: -28; PfGluPho inh: 7; APJ antag: 3; B2AR ag: 48*; CXCR6 block: -11; APJ ag: 0

What do the screens show for `Cc1cc(=O)oc2cc(OCC(=O)Nc3ccc(N4CCC(C)CC4)cc3)ccc12`?
CCR6 antag: 5; PfGluPho inh: -15; APJ antag: 4; B2AR ag: 51*; CXCR6 block: -6; APJ ag: 4

Results for O=[N+]([O-])c1ccc(O)c(/C=N/NC2=NS(=O)(=O)c3ccccc32)c1 ?
CCR6 antag: 10; PfGluPho inh: -15; APJ antag: 4; B2AR ag: 2; CXCR6 block: 2; APJ ag: -3

Results for COc1ccc(C(=O)N=C2SC3CS(=O)(=O)CC3N2c2ccc(N(C)C)cc2)cc1OC (stereo unspecified) ?
CCR6 antag: 14; PfGluPho inh: -9; APJ antag: 14; B2AR ag: 54*; CXCR6 block: -5; APJ ag: -3

What do the screens show for `COc1ccc(/C=C/C2=NNC(=O)CC2)cc1`?
CCR6 antag: 77*; PfGluPho inh: 0; APJ antag: -31; B2AR ag: 5; CXCR6 block: 3; APJ ag: -2

How did COc1cccc(/C=C2\SC(=S)NC2=O)c1OS(=O)(=O)c1ccc(NC(C)=O)cc1 do in these assays?
CCR6 antag: 11; PfGluPho inh: -49; APJ antag: 17; B2AR ag: 77*; CXCR6 block: 6; APJ ag: -1

Results for COc1ccc(CNC(=O)c2ccc(CS(=O)c3ccccc3)o2)cc1 (stereo unspecified) ?
CCR6 antag: 17; PfGluPho inh: -2; APJ antag: -11; B2AR ag: -4; CXCR6 block: -2; APJ ag: 3

Results for Oc1c(Br)cc(Br)c2cccnc12 ?
CCR6 antag: 56*; PfGluPho inh: -24; B2AR ag: 15; CXCR6 block: 31

How did CCN(CC)c1ccc(NC(=O)c2ccccc2F)cc1S(=O)(=O)Nc1ccccc1OC do in these assays?
CCR6 antag: 10; PfGluPho inh: 52; APJ antag: 8; B2AR ag: 22; CXCR6 block: 1; APJ ag: -3

Results for O=C(O)CCc1ccc(S(=O)(=O)Nc2ccccc2N2CCCCC2)cc1 ?
CCR6 antag: -9; PfGluPho inh: -12; APJ antag: -5; B2AR ag: 3; CXCR6 block: -13; APJ ag: -1

Results for COc1ccc(CCNC(=O)CCCCCNc2nc(=S)[nH]c3ccccc23)cc1OC ?
CCR6 antag: 4; PfGluPho inh: 15; APJ antag: -27; B2AR ag: -12; CXCR6 block: -8; APJ ag: 0
